Screening results as filed in PubChem BioAssay.
A selection: hits, their analogues and other compounds. The true share with any hit is near 1.9%.
Vif inh: HIV Vif inhibition; HEK293T cells, Vif self-association by quenched fluorescence, imaging, 24 h; inhibition, % at 7.49 µM; hit rate 0.35% among 340,000; AID 602346; in the data active means inhibition above about 50%, passing the limit was not always enough
Glyco luc inh: blocks N-linked glycosylation in D54 reporter cells; AID 588692; D54 ERlucT glycosylation luciferase reporter, 24 h; percent of 100 nM tunicamycin response; reporter increase, % at 12.5 µM; hit rate 0.23% among 360,000;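 active means mean luciferase reporter signal, scaled so untreated is 0 and the glycosylation-blocking control 100, at or above a set limit in every replicate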;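 further: luciferase carries N-glycosylation sites so blocking glycosylation raises the light; 0% = median of neutral control wells and 100% = median of 100 nM tunicamycin wells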
bovine MsrA act: bovine methionine sulfoxide reductase A activation; purified bovine MsrA, absorbance read-out; activation, % at 10.6 µM; hit rate 0.3% among 360,000; in the data active means activation above about 7.5%;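 further: 0% = vehicle and 100% = reference activator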
aDG glyco act: increases alpha dystroglycan glycosylation. Pro5-aDG cells, alpha-DG glycosylation AlphaScreen (IIH6); 0% Pro5, 100% B10-LARGE cell signal. AID 624168. hit rate 0.22% among 360,000. activation, % at 10 µM;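 active means activation of at least 8% versus controls, or a plate z-score of at least 8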;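 further: Pro5 are CHO cells carrying HIG-tagged alpha-DG that lacks glycosylation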
MsrA inh: bovine MsrA inhibition. purified bovine MsrA, absorbance read-out. inhibition, % at 15.5 µM. hit rate 0.75% among 360,000. AID 651718; in the data active means inhibition above about 4.5%;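 further: 0% = vehicle wells with enzyme and 100% = reference inhibitor wells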
UCH37 inh: blocks the human deubiquitinase UCH37; purified proteasome/UCH37, Ub-AMC cleavage fluorescence; hit rate 0.33% among 330,000; inhibition, % (concentration not given with the values); AID 588478; Q9Y5K5;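 active means mean inhibition over replicate wells above about 20%, limit read from the data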;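 further: 0% = compound-free wells with enzyme and 100% = wells lacking proteasome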
Target sequence (Q9Y5K5 whole entry, looked up): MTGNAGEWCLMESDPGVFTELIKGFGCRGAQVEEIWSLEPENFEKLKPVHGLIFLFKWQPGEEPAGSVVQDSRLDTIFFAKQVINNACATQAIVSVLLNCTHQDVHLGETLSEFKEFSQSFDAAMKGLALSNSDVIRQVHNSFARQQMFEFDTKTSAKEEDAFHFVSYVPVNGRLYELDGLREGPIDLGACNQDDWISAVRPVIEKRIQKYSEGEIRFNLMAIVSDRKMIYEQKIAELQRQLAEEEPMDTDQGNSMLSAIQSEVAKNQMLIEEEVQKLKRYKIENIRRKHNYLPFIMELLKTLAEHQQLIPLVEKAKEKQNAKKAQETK
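Material: Human UCH37 enzyme supplied as purified proteasome complex | Schedule: 30 min compound-proteasome preincubation then 25 min substrate reaction, room temperature | Detection: AMC fluorescence from Ub-AMC cleavage, excitation 355 nm, emission 460 nm | Benchmarks: Wells without proteasome as full block, compound-free enzyme plus substrate as uninhibited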
UCH37 confirm: confirmation of human UCH37 deubiquitinating enzyme inhibitors; shares compounds with UCH37 inh; Proteasome-bound UCH37, Ub-AMC cleavage fluorescence; inhibition, % at 20 µM; hit rate 27% among 480; AID 624100;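 active means average inhibition over replicates above about 50%, so the earlier screening hit is confirmed, limit read from the data; inactive means the rest, counted as false positives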;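 further: based on cleavage rate fitted by regression over a 30 min kinetic read; 0% = proteasome plus Ub-AMC and 100% = Ub-AMC without proteasome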
The depositor's hits bear a star; nt = no result shown.

SMILES	Vif inh	Glyco luc inh	bovine MsrA act	aDG glyco act	MsrA inh	UCH37 inh	UCH37 confirm
CC(=O)Oc1c(Br)cc(N(C(C)=O)S(=O)(=O)c2ccccc2)c2ccccc12	-10	11	-10	3.0*	0	36*	9
Cc1[nH][nH]c(=O)c1C(c1c(C)[nH][nH]c1=O)c1cn(Cc2ccc(Cl)c(Cl)c2)c2ccccc12	6	10	0	0	0	47*	24
O=C(CON=Cc1ccc(OC(F)F)cc1)NC1CCCC1	nt	nt	nt	nt	nt	2	nt
COc1cc([N+](=O)[O-])ccc1-c1ccc(/C=C2\C(=O)ON=C2c2ccccc2)o1	1	-15	-15	0	-1	34*	18
CC(=O)N1C(=O)/C(=C2\SC(=S)N(c3c(C)n(C)n(-c4ccccc4)c3=O)C2=O)c2ccccc21	-1	-2	-10	0	-1	25*	45
CCCCCc1ccc(OCCCC[n+]2ccc(C)cc2)c(CCCCC)c1	1	3	-6	0	-4	29*	43
CC(Cn1cnc([N+](=O)[O-])n1)=NNC(=O)c1ccccc1O	nt	nt	nt	nt	nt	3	nt
Cc1cc(C)c[n+](C2=C([O-])c3ccccc3C(=O)/C2=N\S(=O)(=O)c2cccs2)c1	1	-4	-3	1	0	27*	11
O=C(NC(=S)Nc1ccc(Oc2ccc(Cl)cc2)cc1)c1ccccc1	nt	-2	-4	0	2	47*	6
O=C1NN(c2cccc(Br)c2)C(=O)/C1=C/c1ccc(-c2cc([N+](=O)[O-])ccc2O)o1	-4	0	-1	0	nt	31*	67*
O=C(NN=Cc1cccnc1)c1cccc(Cl)c1	nt	nt	nt	nt	nt	-1	nt
CC(=O)N(N=C1Sc2ccccc2C1=O)c1ccccc1	nt	nt	nt	nt	nt	31*	19
O=S(=O)(NCc1ccc(F)cc1)c1ccccc1Br	6	0	-2	1	0	35*	-11
CC(=O)N(/N=C1\Sc2ccccc2C1=O)c1cccc(C)c1	1	-1	-4	0	0	nt	nt
O=C(O)c1ccc(N2C(=O)/C(=C\c3ccccc3)N=C2c2ccccc2)cc1	6	2	-5	0	1	11	nt
CN(C)c1ccc(/C=C/c2ccc3ccccc3[n+]2C)cc1	-32	2	0	4	1	25*	30
Cc1cc2ccccc2c(=O)n1CC(=O)NCCC1=CCCCC1	2	0	-1	0	2	55*	67*
CC(C)CC(=O)ON=C1C(=O)N(c2ccccc2)c2ccccc21	nt	nt	nt	nt	nt	3	nt
CC(C)[n+]1ccn(C2=C([O-])c3ccccc3C(=O)/C2=N\S(=O)(=O)c2ccccc2)c1	4	21	-2	0	-1	39*	23
Cc1ccc(NC2=CC(=O)C(=O)c3ccccc32)c(C)c1	-5	-20	-2	6.5*	0	36*	5
CN1c2ccccc2C(O)=C(C(=O)Nc2ccccc2)S1(=O)=O	7	1	-3	0	2	nt	nt
CCOC(=O)/C(=C/C=C1\Sc2ccccc2N1CC)C(C)=O	3	-3	-4	0	nt	30*	32
Clc1nccnc1NN=Cc1ccc(Br)cc1	nt	nt	nt	nt	nt	7	nt
COc1ccccc1-c1coc2cc(O)cc(O)c2c1=O	-1	3	0	0	1	48*	-6
CC(=NNC(=O)C1CCCC1)c1ccc(Cl)c(Cl)c1	nt	nt	nt	nt	nt	1	nt
CC1(c2ccccc2Cl)NC(=O)N(CC(=O)NCCC2=CCCCC2)C1=O (stereo unspecified)	2	3	-4	0	1	34*	56*
CC(=NNC(=O)c1ccc(N2CCCC2=O)cc1)c1ccccc1	nt	nt	nt	nt	nt	2	nt
